Data from ChEMBL document CHEMBL5252514, “Conopeptide-Derived κ-Opioid Agonists (Conorphins): Potent, Selective, and Metabolic Stable Dynorphin A Mimetics with Antinociceptive Properties” (J Med Chem, 2016).
Where a SMILES comes first, the peptide text is derived from it.

Tests used:
[1] = Metabolic stability in Wistar rat plasma assessed as half life by HPLC analysis; type: ADME, cell-free
Procedure, shortened: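 Peptide at 1 mg/mL in sterile PBS pH 7.4 was mixed 1:1 with thawed, centrifuged Wistar rat plasma supernatant and incubated at 37°C in triplicate. Samples at 0, 1, 2, 3, 4, 6 and 24 h were quenched with acetonitrile and then 2% TFA/water, and analysed by HPLC with inline electrospray MS.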

[2] = target: Kappa-type opioid receptor (Homo sapiens, UniProt P41145); assay: Displacement of [3H]U69593 from human kappa opioid receptor expressed in CHO-K1 cells incubated for 1 hr by 1450 microbeta scintillation counter analysis; type: cell-based
Chain of Kappa-type opioid receptor (P41145 whole entry): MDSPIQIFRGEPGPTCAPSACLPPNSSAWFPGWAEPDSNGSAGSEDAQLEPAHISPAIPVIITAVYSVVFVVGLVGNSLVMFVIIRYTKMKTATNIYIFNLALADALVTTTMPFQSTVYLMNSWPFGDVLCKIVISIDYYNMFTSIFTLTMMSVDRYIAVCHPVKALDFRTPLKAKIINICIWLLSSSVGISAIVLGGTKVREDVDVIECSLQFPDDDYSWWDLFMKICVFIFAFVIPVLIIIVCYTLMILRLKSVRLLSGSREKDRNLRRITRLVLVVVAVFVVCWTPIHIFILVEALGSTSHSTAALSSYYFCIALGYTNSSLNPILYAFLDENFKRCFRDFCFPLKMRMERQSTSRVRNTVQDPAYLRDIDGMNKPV
Procedure, shortened: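 Membranes from transiently KOR-transfected CHO-K1 cells (~2 µg/well) used in SPA with 3H-U69,593 (1 nM). Competitor ranged 1 pM–10 µM in 50 mM Tris-HCl pH 7.4, 5 mM MgCl2, 0.1% BSA. Incubated 1 h at room temperature with shaking. Nonspecific binding defined with 10 µM dynorphin A. Sigmoidal dose-response fit; at least three independent experiments in triplicate.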

SMILES	half-life [1] [h]	Ki [2] [nM]
N=C(N)NCCC[C@@H](NC(=O)[C@@H](CCCNC(=N)N)NC(=O)[C@@H]1CCCN1C(=O)c1ccc2ccccc2c1)C(=O)N[C@@H](CCC(N)=O)C(=O)N[C@@H](CC1CCCCC1)C(=O)N[C@H]1CSSC[C@@H](C(=O)O)NC1=O	0.5	229
N=C(N)NCCC[C@@H](NC(=O)c1cc2ccccc2cc1N)C(=O)N[C@H](CCCNC(=N)N)C(=O)N[C@@H](CCC(N)=O)C(=O)N[C@@H](CC1CCCCC1)C(=O)N[C@H]1CSSC[C@@H](C(N)=O)NC1=O	1	0.64
N=C(N)NCCC[C@H](NC(=O)[C@H](CCCNC(=N)N)NC(=O)[C@@H]1CSSC[C@H](NC(=O)[C@@H](N)CC(N)=O)C(=O)N1)C(=O)N[C@@H](CCC(N)=O)C(=O)N[C@@H](CC1CCCCC1)C(=O)N[C@H]1CSSC[C@@H](C(N)=O)NC1=O (HELM PEPTIDE1{N.C.C.R.R.Q.[Cha].C.C.[am]}$PEPTIDE1,PEPTIDE1,2:R3-3:R3|PEPTIDE1,PEPTIDE1,8:R3-9:R3$$$V2.0)	< 0.25	1.3
N=C(N)NCCC[C@@H](NC(=O)[C@@H](CCCNC(=N)N)NC(=O)[C@@H]1CCCN1C(=O)c1ccccc1)C(=O)NCC(=O)N[C@@H](CC1CCCCC1)C(=O)N[C@H]1CSSC[C@@H](C(N)=O)NC1=O	1	0.16
N=C(N)NCCC[C@@H](NC(=O)[C@@H](CCCNC(=N)N)NC(=O)[C@@H]1CCCN1C(=O)c1ccc(Cl)c(Cl)c1)C(=O)N[C@@H](CCC(N)=O)C(=O)N[C@@H](CS)C(=O)N[C@@H](CC1CCCCC1)C(=O)N[C@H]1CSSC[C@@H](C(N)=O)NC1=O	1	0.98
N=C(N)NCCC[C@@H](NC(=O)[C@@H]1Cc2ccccc2CN1)C(=O)N[C@H](CCCNC(=N)N)C(=O)N[C@@H](CCC(N)=O)C(=O)N[C@@H](CC1CCCCC1)C(=O)N[C@H]1C[Se][Se]C[C@@H](C(N)=O)NC1=O	6	2.4
N=C(N)NCCC[C@@H](NC(=O)[C@H]1NCCc2ccccc21)C(=O)N[C@H](CCCNC(=N)N)C(=O)N[C@@H](CCC(N)=O)C(=O)N[C@@H](CC1CCCCC1)C(=O)N[C@H]1CSSC[C@@H](C(N)=O)NC1=O	0.75	1.18
N=C(N)NCCC[C@@H](NC(=O)[C@@H]1CCC(=O)N1)C(=O)N[C@H](CCCNC(=N)N)C(=O)N[C@@H](CCC(N)=O)C(=O)N[C@@H](CC1CCCCC1)C(=O)N[C@H]1C[Se]SC[C@@H](C(N)=O)NC1=O	6	7.8
N=C(N)NCCC[C@@H](NC(=O)[C@@H](CCCNC(=N)N)NC(=O)[C@@H]1CCCN1C(=O)c1ccc(Cl)cc1)C(=O)N[C@@H](CCC(N)=O)C(=O)N[C@@H](CC1CCCCC1)C(=O)N[C@H]1CSSC[C@@H](C(N)=O)NC1=O	1	0.13
N=C(N)NCCC[C@@H](NC(=O)[C@@H](CCCNC(=N)N)NC(=O)[C@@H]1CCCN1C(=O)c1ccc(O)cc1)C(=O)N[C@@H](CCC(N)=O)C(=O)N[C@@H](CS)C(=O)N[C@@H](CC1CCCCC1)C(=O)N[C@H]1CSSC[C@@H](C(N)=O)NC1=O	2	1.2
CC[C@H](C)[C@H](NC(=O)[C@H](CCC(N)=O)NC(=O)[C@H](CCCNC(=N)N)NC(=O)[C@@H](N)CCCNC(=N)N)C(=O)N[C@H]1CSSC[C@@H](C(N)=O)NC1=O (HELM PEPTIDE1{R.R.Q.I.C.C.[am]}$PEPTIDE1,PEPTIDE1,5:R3-6:R3$$$V2.0)	0.75	270
CC[C@H](C)[C@H](NC(=O)[C@H](CCCNC(=N)N)NC(=O)[C@H](CCCNC(=N)N)NC(=O)[C@H](CC(C)C)NC(=O)[C@H](Cc1ccccc1)NC(=O)CNC(=O)CNC(=O)[C@@H](N)Cc1ccc(O)cc1)C(=O)N[C@@H](CCCNC(=N)N)C(=O)N1CCC[C@H]1C(=O)N[C@@H](CCCCN)C(=O)N[C@@H](CC(C)C)C(=O)N[C@@H](CCCCN)C(=O)N[C@@H](Cc1c[nH]c2ccccc12)C(=O)N[C@@H](CC(=O)O)C(=O)N[C@@H](CC(N)=O)C(=O)N[C@@H](CCC(N)=O)C(N)=O	2	
N=C(N)NCCC[C@H](NC(=O)[C@@H](CCCNC(=N)N)NC(=O)[C@@H]1CCC(=O)N1)C(=O)N[C@@H](CCC(N)=O)C(=O)N[C@@H](CC1CCCCC1)C(=O)N[C@H]1CSSC[C@@H](C(N)=O)NC1=O	1.5	13
COc1ccc(C(=O)N2CCC[C@H]2C(=O)N[C@H](CCCNC(=N)N)C(=O)N[C@H](CCCNC(=N)N)C(=O)N[C@@H](CCC(N)=O)C(=O)N[C@@H](CS)C(=O)N[C@@H](CC2CCCCC2)C(=O)N[C@H]2CSSC[C@@H](C(N)=O)NC2=O)cc1	2	0.59
N=C(N)NCCC[C@@H](NC(=O)[C@@H](CCCNC(=N)N)NC(=O)[C@@H]1CCCN1C(=O)c1ccccc1)C(=O)N[C@@H](CO)C(=O)N[C@@H](CC1CCCCC1)C(=O)N[C@H]1CSSC[C@@H](C(N)=O)NC1=O		0.42
CC[C@H](C)[C@H](NC(=O)[C@H](CCC(N)=O)NC(=O)[C@H](CCCNC(=N)N)NC(=O)[C@H](CCCNC(N)=O)NC(=O)[C@@H]1CSSC[C@H](NC(=O)[C@@H](N)CC(N)=O)C(=O)N1)C(=O)N[C@H]1CSSC[C@@H](C(N)=O)NC1=O (HELM PEPTIDE1{N.C.C.[Cit].R.Q.I.C.C.[am]}$PEPTIDE1,PEPTIDE1,2:R3-3:R3|PEPTIDE1,PEPTIDE1,8:R3-9:R3$$$V2.0)		218
N=C(N)NCCC[C@@H](NC(=O)[C@@H](CCCNC(=N)N)NC(=O)[C@@H]1CCCN1C(=O)c1ccc(Cl)cc1)C(=O)N[C@@H](CCC(N)=O)C(=O)N[C@@H](CC1CCCCC1)C(=O)N[C@H]1CSSC[C@@H](C(=O)O)NC1=O		795
N=C(N)NCCC[C@@H](NC(=O)[C@@H](CCCNC(=N)N)NC(=O)[C@@H]1CCCN1C(=O)c1ccccc1)C(=O)N[C@@H](CCC(N)=O)C(=O)N[C@@H](CC1CCCCC1)C(=O)N[C@H]1CSSC[C@@H](C(=O)O)NC1=O		2140
CC(C)C[C@H](NC(=O)[C@H](CCC(N)=O)NC(=O)[C@H](CCCNC(=N)N)NC(=O)[C@H](CCCNC(=N)N)NC(=O)[C@@H]1CSSC[C@H](NC(=O)[C@@H](N)CC(N)=O)C(=O)N1)C(=O)N[C@H]1CSSC[C@@H](C(N)=O)NC1=O (HELM PEPTIDE1{N.C.C.R.R.Q.L.C.C.[am]}$PEPTIDE1,PEPTIDE1,2:R3-3:R3|PEPTIDE1,PEPTIDE1,8:R3-9:R3$$$V2.0)		24
N=C(N)NCCC[C@@H](NC(=O)[C@@H]1CCC(=O)N1)C(=O)N[C@H](CCCNC(=N)N)C(=O)N[C@@H](CCC(N)=O)C(=O)N[C@@H](CC1CCCCC1)C(=O)N[C@H]1CCSSC[C@@H](C(N)=O)NC1=O		783
CC(C)C[C@H](NC(=O)[C@@H](CCCNC(=N)N)NC(=O)[C@@H](CCCNC(=N)N)NC(=O)[C@@H]1CCCN1C(=O)c1ccccc1)C(=O)N[C@@H](CC1CCCCC1)C(=O)N[C@H]1CSSC[C@@H](C(N)=O)NC1=O		1.4
N=C(N)NCCC[C@@H](NC(=O)c1cccc(Br)c1)C(=O)N[C@H](CCCNC(=N)N)C(=O)N[C@@H](CCC(N)=O)C(=O)N[C@@H](CC1CCCCC1)C(=O)N[C@H]1CSSC[C@@H](C(N)=O)NC1=O		5.3
N=C(N)NCCC[C@H](NC(=O)[C@H](CCCNC(=N)N)NC(=O)[C@@H]1CSSC[C@H](NC(=O)[C@@H](N)CC(N)=O)C(=O)N1)C(=O)N[C@@H](CCC(N)=O)C(=O)N[C@@H](Cc1ccccc1)C(=O)N[C@H]1CSSC[C@@H](C(N)=O)NC1=O (HELM PEPTIDE1{N.C.C.R.R.Q.F.C.C.[am]}$PEPTIDE1,PEPTIDE1,2:R3-3:R3|PEPTIDE1,PEPTIDE1,8:R3-9:R3$$$V2.0)		28
N=C(N)NCCC[C@@H](NC(=O)[C@@H](CCCNC(=N)N)NC(=O)[C@@H]1CCCN1C(=O)c1ccccc1)C(=O)N[C@@H](CCC(N)=O)C(=O)N[C@@H](CC1CCCCC1)C(=O)N[C@H]1CSSCCN(CC(N)=O)C1=O		465
CC[C@H](C)[C@H](NC(=O)[C@H](C)NC(=O)[C@H](CCCNC(=N)N)NC(=O)[C@H](CCCNC(=N)N)NC(=O)[C@@H]1CSSC[C@H](NC(=O)[C@@H](N)CC(N)=O)C(=O)N1)C(=O)N[C@H]1CSSC[C@@H](C(N)=O)NC1=O (HELM PEPTIDE1{N.C.C.R.R.A.I.C.C.[am]}$PEPTIDE1,PEPTIDE1,2:R3-3:R3|PEPTIDE1,PEPTIDE1,8:R3-9:R3$$$V2.0)		133
N=C(N)NCCC[C@@H](NC(=O)[C@@H](CCCNC(=N)N)NC(=O)[C@@H]1CCCN1C(=O)c1ccccc1)C(=O)N[C@@H](CCC(N)=O)C(=O)N[C@@H](CC1CCCCC1)C(=O)N[C@H]1CSS[C@H]2C[C@@H](C(N)=O)N(C2)C1=O		208
CN(C(=O)[C@H](CC1CCCCC1)NC(=O)[C@H](CCC(N)=O)NC(=O)[C@@H](CCCNC(=N)N)NC(=O)[C@@H](CCCNC(=N)N)NC(=O)[C@@H]1CCCN1C(=O)c1ccccc1)[C@H]1CSSC[C@@H](C(N)=O)NC1=O		15
CC[C@H](C)[C@H](NC(=O)[C@H](CCC(N)=O)NC(=O)[C@H](CCCCN)NC(=O)[C@H](CCCNC(=N)N)NC(=O)[C@@H]1CSSC[C@H](NC(=O)[C@@H](N)CC(N)=O)C(=O)N1)C(=O)N[C@H]1CSSC[C@@H](C(N)=O)NC1=O (HELM PEPTIDE1{N.C.C.R.K.Q.I.C.C.[am]}$PEPTIDE1,PEPTIDE1,2:R3-3:R3|PEPTIDE1,PEPTIDE1,8:R3-9:R3$$$V2.0)		208
CC[C@H](C)[C@H](NC(=O)[C@H](CCC(N)=O)NC(=O)[C@H](CCCNC(=N)N)NC(=O)[C@H](CCCNC(=N)N)NC(=O)[C@@H]1CSSC[C@H](NC(=O)[C@@H](N)Cc2ccc(O)cc2)C(=O)N1)C(=O)N[C@H]1CSSC[C@@H](C(N)=O)NC1=O (HELM PEPTIDE1{Y.C.C.R.R.Q.I.C.C.[am]}$PEPTIDE1,PEPTIDE1,2:R3-3:R3|PEPTIDE1,PEPTIDE1,8:R3-9:R3$$$V2.0)		40.3
CC[C@H](C)[C@H](NC(=O)[C@H](CCC(N)=O)NC(=O)[C@H](CCCNC(N)=O)NC(=O)[C@H](CCCNC(=N)N)NC(=O)[C@@H]1CSSC[C@H](NC(=O)[C@@H](N)CC(N)=O)C(=O)N1)C(=O)NC1CSSC[C@@H](C(N)=O)NC1=O (single isomer, unassigned)		387
